Test results reported in the RNAGym collection of RNA variant scans (doi:10.1002/anie.201605470).

B1: Osa-1-4 twister ribozyme (parent)
chain: CCGCCUAACACUGCCAAUGCCGGUCCCAAGCCCGGAUAAAAGUGGAGGGGGCGG

Variants of: B1
Assay: self-cleavage, relative activity (ratio to wild type); higher = more cleavage; co-transcriptional
Procedure, shortened: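 Relative activity is the fraction cleaved divided by that of the wild-type ribozyme. The library came from a DNA template for a 54-nucleotide Oryza sativa twister ribozyme, doped at the 48 positions downstream of the cleavage site with 97 % wild-type base and 1 % of each other base. After 2 h of in vitro transcription at 37 °C with co-transcriptional self-cleavage, the RNA was reverse-transcribed with a template-switching oligonucleotide, amplified by PCR and deep-sequenced, and reads with or without upstream sequence gave the cleavage status.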

Variant | self-cleavage
C14U C27G | 0.06
C14U C27A | 0.05
C14U C27U | 0.06
C15A G48A | 0.05
C15A G48U | 0.04
C15A G48C | 0.04
C14U G22C | 0.04
C14U G22U | 0.11
C14U G22A | 0.21
C15G G47A | 0.08
C15G G47C | 0.06
C15G G47U | 0.09
C15A G49U | 0.05
C15A G49A | 0.05
C15A G49C | 0.04
C14U C32A | 0.04
C14U C32U | 0.06
C14U C32G | 0.04
C15U C26G | 0.06
C15U C26A | 0.01
C15U C26U | 0.08
C15A U43A | 0.14
C15A U43G | 0.11
C15A U43C | 0.1

Variant | self-cleavage
C14U C20U | 0.48
C14U C20G | 0.05
C14U C20A | 0.51
C15U C25U | 0.08
C15U C25A | 0.03
C15U C25G | 0.04
C15G G23U | 0.04
C15G G23A | 0.14
C15G G23C | 0.07
C14U G45A | 0.04
C14U G45C | 0.04
C14U G45U | 0.06
C14U C52G | 0.28
C14U C52A | 0.21
C14U C52U | 0.52
C15A C32G | 0.07
C15A C32A | 0.08
C15A C32U | 0.07
C15G G42U | 0.05
C15G G42C | 0.08
C15G G42A | 0.12
C14U C9A | 0.12
C14U C9G | 0.2
C14U C9U | 0.41

Variant | self-cleavage
C15G G54A | 0.19
C15G G54U | 0.35
C15G G54C | 0.16
C15A G19C | 0.38
C15A G19U | 0.82
C15A G19A | 0.92
C15G G30C | 0.03
C15G G30A | 0.03
C15G G30U | 0.06
C15A G23A | 0.08
C15A G23U | 0.05
C15A G23C | 0.03
C15U C21G | 0.04
C15U C21U | 0.46
C15U C21A | 0.09
C14U G23U | 0.03
C14U G23A | 0.06
C14U G23C | 0.04
C14U G19A | 0.09
C14U G19U | 0.05
C14U G19C | 0.03
C14U U43C | 0.09
C14U U43G | 0.09
C14U U43A | 0.12

Variant | self-cleavage
C15A U24A | 0.05
C15A U24G | 0.02
C15A U24C | 0.08
C14U G44A | 0.59
C14U G44U | 0.14
C14U G44C | 0.33
C14G G51C | 0.04
C14G G51U | 0.04
C15G G22U | 0.09
C15G G22A | 0.16
C15G G22C | 0.06
C15A C26U | 0.12
C15A C26A | 0.05
C15A C26G | 0.06
C14G U18C | 0.15
C14G U18A | 0.16
C14G U18G | 0.27
C15G C33A | 0.05
C15G C33U | 0.11
C15G C33G | 0.06
C15A U18A | 0.51
C15A U18G | 0.49
C15A U18C | 0.58
C15G G53U | 0.13

Variant | self-cleavage
C15G G53A | 0.13
C15G G53C | 0.05
C15U C20U | 0.54
C15U C20G | 0.05
C15U C20A | 0.45
C15A C33A | 0.07
C15A C33G | 0.03
C15A C33U | 0.09
C14U U24A | 0.04
C14U U24C | 0.05
C14U U24G | 0.02
C15A G22U | 0.09
C15A G22C | 0.03
C15A G22A | 0.2
C14U G30A | 0.79
C14U G30U | 0.03
C14U G30C | 0.03
C15A G53U | 0.1
C15A G53A | 0.14
C15A G53C | 0.06
C15A G42A | 0.12
C15A G42U | 0.05
C15A G42C | 0.08
C15A C20G | 0.06

Variant | self-cleavage
C15A C20U | 0.65
C15A C20A | 0.52
C14G U43C | 0.07
C14G U43A | 0.09
C14G U43G | 0.06
C15A G51U | 0.07
C15A G51C | 0.04
C15A G51A | 0.1
C15G C25G | 0.07
C15G C25U | 0.12
C15G C25A | 0.05
C15G G51A | 0.13
C15G G51U | 0.08
C15G G51C | 0.07
C15G C9U | 0.11
C15G C9A | 0.06
C15G C9G | 0.66
C15A C25U | 0.08
C15A C25G | 0.04
C15A C25A | 0.07
C15G C27U | 0.08
C15G C27A | 0.08
C15G C27G | 0.1
C15G G19A | 0.95

Variant | self-cleavage
C15G G19C | 0.74
C15G G19U | 0.7
C15A C9G | 0.14
C15A C9U | 0.19
C15A C9A | 0.14
C14U G48A | 0.05
C14U G48C | 0.05
C14U G48U | 0.05
C15A G47A | 0.06
C15A G47C | 0.04
C15A G47U | 0.06
C15G C31G | 0.12
C15G C31A | 0.03
C15G C31U | 0.09
C15G C21U | 0.42
C15G C21G | 0.05
C15G C21A | 0.11
C15A G13A | 0.04
C15A G13U | 0.02
C15A G13C | 0.04
C14U U18C | 0.51
C14U U18A | 0.5
C14U U18G | 0.53
